From ChEMBL document CHEMBL2163315, “Synthesis and SAR of geminal substitutions at the C5' carbosugar position of pyrimidine-derived HCV inhibitors” (Bioorg Med Chem Lett, 2012)

Key:
[1] = Drug uptake in rat liver at 10 mg/kg, po after 6 hrs; type: ADME, organism-based; set-up: dose 10 mg/kg, route oral; settings: read-out: Drug uptake
Procedure, shortened: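 Rats dosed orally at 10 mpk. Compound concentration in liver measured at 6 h.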

[2] = AUC (0 to 24 hrs) in rat at 10 mg/kg, po; type: ADME, organism-based; set-up: time < 24 hr, dose 10 mg/kg, route oral; settings: plasma
Procedure, shortened: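 Oral dosing to rats at 10 mpk. Plasma exposure monitored over 0–24 h.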

[3] = Oral bioavailability in dog at 3 mg/kg; type: ADME, organism-based, Canis lupus familiaris; settings: in vivo
[4] = Cytotoxicity against human hepatoma cells assessed as effect on cellular GAPDH RNA level; type: cell-based
[5] = Oral bioavailability in rat at 10 mg/kg; type: ADME, organism-based; settings: in vivo
[6] = AUC (0 to 24 hrs) in cynomolgus monkey at 3 mg/kg, po; type: ADME, organism-based, Macaca fascicularis; set-up: time < 24 hr, dose 3 mg/kg, route oral; settings: plasma
Procedure, shortened: (§1)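 Oral dosing at 3 mpk to dog and monkey. Plasma exposure monitored over 0–24 h.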

[7] = system: Hepatitis C virus; assay: Antiviral activity against Hepatitis C virus genotype 1b Con1 infected in human hepatoma cells assessed as inhibition of viral RNA replication by subgenomic replicon assay; type: functional, organism-based, Hepacivirus hominis; settings: genotype 1b Con 1
Procedure, shortened: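 Subgenomic 1b-Con1 replicon cells seeded at 5000 cells/well one day before dosing. Compound in DMSO added as 10 serial twofold dilutions in triplicate (final 0.5% DMSO, 10% FBS). Cells harvested three days post dosing. Replicon RNA quantified by real-time RT-PCR (Taqman), normalised to GAPDH RNA as endogenous control. EC50 calculated from the dose-response.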

[8] = AUC (0 to 24 hrs) in dog at 3 mg/kg, po; type: ADME, organism-based, Canis lupus familiaris; set-up: time < 24 hr, dose 3 mg/kg, route oral; settings: plasma; procedure, shortened: as §1
[9] = Cytotoxicity against human hepatoma cells assessed as inhibition of [methyl-14C]thymidine incorporation in DNA after 3 days by scintillation proximity assay; type: cell-based; settings: for CC50 at 72 h: human hepatoma cells
Procedure, shortened: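 Replicon cells seeded in scintillating microplates one day before treatment. Various inhibitor concentrations added in triplicate together with [methyl-14C]-thymidine (final 0.5 µCi/mL media) and incubated three days. Incorporated label read by scintillation proximity counting. DNA CC50 is the concentration giving 50% inhibition of thymidine incorporation relative to vehicle-treated cells.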

[10] = Oral bioavailability in cynomolgus monkey at 3 mg/kg; type: ADME, organism-based, Macaca fascicularis; settings: in vivo
[11] = Cytotoxicity against human hepatoma cells after 3 days by MTS assay; type: cell-based
Procedure, shortened: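 Replicon cells treated the same way as in the replicon activity assay (DMSO vehicle, 10% FBS, 3 days). Viability read three days post dosing by MTS (CellTiter 96 Aqueous One). CC50 is the concentration giving 50% inhibition relative to vehicle-treated cells.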

[12] = AUC (0 to 6 hrs) in rat at 10 mg/kg, po; type: ADME, organism-based; set-up: time < 6 hr, dose 10 mg/kg, route oral; settings: plasma
Procedure, shortened: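 Single oral dose of 10 mpk given to rats, as HCl salt. Plasma exposure expressed as AUC over 0–6 h.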

SMILES	concentration at 6 h [1] [ng/g]	AUC(0-t) at 24 h [2] [µM·h]	bioavailability [3] [%]	CC50 [4] [µM]	bioavailability [5] [%]	AUC(0-t) at 24 h [6] [µM·h]	EC50 [7] [µM]	AUC(0-t) at 24 h [8] [µM·h]	CC50 at 72 h [9] [µM]	bioavailability [10] [%]	CC50 at 72 h [11] [µM]	AUC(0-t) at 6 h [12] [µM·h]	CC25 ([9]; 72 h) [µM]
COC[C@@H](C)Nc1nc(C)c(-c2nc3c(C)nccc3s2)c(N[C@@H]2C[C@H](C(C)(C)O)[C@@H](O)[C@H]2O)n1	900	18	50	> 3	81	10	0.02	4.2	25	50	> 3	–	–
CO[C@H](C)CNc1nc(C)c(-c2nc3c(C)nccc3s2)c(N[C@@H]2C[C@H](C(C)(C)O)[C@@H](O)[C@H]2O)n1	1300	6.7	56	> 25	58	13	0.02	3.2	25	45	> 25	–	–
Cc1nc(NCC2CCCCO2)nc(N[C@@H]2C[C@H](C(C)(C)O)[C@@H](O)[C@H]2O)c1-c1nc2c(C)nccc2s1 (stereo partly drawn)	1800	–	–	> 25	–	–	0.004	–	–	–	> 25	9.9	3
CSCCNc1nc(C)c(-c2nc3c(C)nccc3s2)c(N[C@@H]2C[C@H](C(C)(C)O)[C@@H](O)[C@H]2O)n1	–	–	–	> 25	–	–	0.008	–	–	–	> 25	1.6	–
COCC1(CNc2nc(C)c(-c3nc4c(C)nccc4s3)c(N[C@@H]3C[C@H](C(C)(C)O)[C@@H](O)[C@H]3O)n2)CC1	–	–	–	> 25	–	–	0.02	–	–	–	> 25	0.7	–
Cc1nc(NCc2c(F)cc(F)cc2F)nc(N[C@@H]2C[C@H](C(C)(C)O)[C@@H](O)[C@H]2O)c1-c1nc2c(C)nccc2s1	–	–	–	> 25	–	–	0.004	–	–	–	> 25	0.4	–
Cc1nc(N[C@H](C)c2ccc(OC(F)(F)F)cc2)nc(N[C@@H]2C[C@H](C(C)(C)O)[C@@H](O)[C@H]2O)c1-c1nc2c(C)nccc2s1	–	–	–	> 25	–	–	0.18	–	–	–	> 25	1.2	–
Cc1nc(NCC(F)(F)F)nc(N[C@@H]2C[C@H](C(C)(C)O)[C@@H](O)[C@H]2O)c1-c1nc2c(C)nccc2s1	–	–	–	20	–	–	0.01	–	–	–	> 12	1.8	–
Cc1nc(NCCN(C)C)nc(N[C@@H]2C[C@H](C(C)(C)O)[C@@H](O)[C@H]2O)c1-c1nc2c(C)nccc2s1	–	–	–	7	–	–	0.13	–	–	–	12	–	–
Cc1nc(NCCN2CCOCC2)nc(N[C@@H]2C[C@H](C(C)(C)O)[C@@H](O)[C@H]2O)c1-c1nc2c(C)nccc2s1	–	–	–	> 25	–	–	0.02	–	–	–	> 25	0.2	–
Cc1nc(NCC2CC2)nc(N[C@@H]2C[C@H](CO)[C@@H](O)[C@H]2O)c1-c1nc2cnccc2s1	–	–	–	3	–	–	–	–	–	–	–	–	–
Cc1nc(NCC2CC2)nc(N[C@@H]2C[C@H]([C@H](C)O)[C@@H](O)[C@H]2O)c1-c1nc2cnccc2s1.Cl	–	–	–	18	–	–	0.02	–	–	–	13	1.3	–
Cc1nc(NCC2CC2)nc(N[C@@H]2C[C@H](C(C)(C)O)[C@@H](O)[C@H]2O)c1-c1nc2cnccc2s1.Cl	–	–	–	> 12	–	–	0.02	–	–	–	> 12	8.5	–
Cc1nc(N[C@H](C)C2CC2)nc(N[C@@H]2C[C@H](C(C)(C)O)[C@@H](O)[C@H]2O)c1-c1nc2cnccc2s1	–	–	–	> 25	–	–	0.03	–	–	–	25	11	–
COCCNc1nc(C)c(-c2nc3cnccc3s2)c(N[C@@H]2C[C@H](C(C)(C)O)[C@@H](O)[C@H]2O)n1	–	–	–	> 25	–	–	0.05	–	–	–	> 25	1.3	–
Cc1nc(NCC2CC2)nc(N[C@@H]2C[C@H](C(C)(C)O)[C@@H](O)[C@H]2O)c1-c1nc2c(C)nccc2s1	9500	10	66	> 25	39	0.3	0.02	4.9	25	6	> 25	–	–
Cc1nc(N[C@H](C)C2CC2)nc(N[C@@H]2C[C@H](C(C)(C)O)[C@@H](O)[C@H]2O)c1-c1nc2c(C)nccc2s1	13700	19	32	> 25	54	0.5	0.02	2.1	> 25	4	> 25	–	–
COCCNc1nc(C)c(-c2nc3c(C)nccc3s2)c(N[C@@H]2C[C@H](C(C)(C)O)[C@@H](O)[C@H]2O)n1	1900	16	18	> 25	49	3.7	0.02	0.9	7	46	> 25	–	–
CCC(O)(CC)[C@H]1C[C@@H](Nc2nc(NCC3CC3)nc(C)c2-c2nc3c(C)nccc3s2)[C@H](O)[C@@H]1O	–	–	–	> 6	–	–	0.005	–	–	–	> 6	10	–
CCC(O)(CC)[C@H]1C[C@@H](Nc2nc(NCCOC)nc(C)c2-c2nc3c(C)nccc3s2)[C@H](O)[C@@H]1O	–	–	–	> 25	–	–	0.01	–	–	–	> 25	1.4	–
Cc1nc(NCC2CC2)nc(N[C@@H]2C[C@H](C3(O)CC3)[C@@H](O)[C@H]2O)c1-c1nc2c(C)nccc2s1	–	–	–	> 25	–	–	0.004	–	–	–	> 25	1.6	–
COCCNc1nc(C)c(-c2nc3c(C)nccc3s2)c(N[C@@H]2C[C@H](C3(O)CC3)[C@@H](O)[C@H]2O)n1	–	–	–	> 25	–	–	0.007	–	–	–	13	3.9	–
COCC(O)(COC)[C@H]1C[C@@H](Nc2nc(NCC3CC3)nc(C)c2-c2nc3c(C)nccc3s2)[C@H](O)[C@@H]1O	–	–	–	> 6	–	–	0.002	–	4	–	> 6	–	–
CCOCCNc1nc(C)c(-c2nc3c(C)nccc3s2)c(N[C@@H]2C[C@H](C(O)(COC)COC)[C@@H](O)[C@H]2O)n1	–	–	–	> 12	–	–	0.003	–	–	–	6	–	–
Cc1nc(N)nc(N[C@@H]2C[C@H](C(C)(C)O)[C@@H](O)[C@H]2O)c1-c1nc2c(C)nccc2s1	–	–	–	4	–	–	0.04	–	–	–	6	–	–
Cc1nc(NC2CC2)nc(N[C@@H]2C[C@H](C(C)(C)O)[C@@H](O)[C@H]2O)c1-c1nc2c(C)nccc2s1	–	–	–	> 6	–	–	0.05	–	–	–	> 6	58	–
Cc1nc(N(C)CC2CC2)nc(N[C@@H]2C[C@H](C(C)(C)O)[C@@H](O)[C@H]2O)c1-c1nc2c(C)nccc2s1	–	–	–	> 25	–	–	0.09	–	–	–	23	–	–
